DENV2 CPE rescue – inhibitors of DENV2 cytopathic effect, primary screen, cell-based, plate reader, single concentration; CPE inhibition, % at 9.99 µM; DENV2-infected cells, cytopathic effect rescue; 1.7% of 350,000 active; AID 651640, 2012; in the data active means CPE inhibition above about 20%, passing the limit was not always enough; inconclusive means no clear call, values can overlap the other calls; tested in BHK-21 cells;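 further: 0% = median of neutral control wells and 100% = median of positive control wells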
Ecoli rRNA inh – reduced GFP signal of wild-type E. coli, primary screen, bacterial rRNA inhibitor project, GFP/RFP fluorescence, OD600, single point. E. coli WT GFP vs humanized-ribosome RFP mutants, 24 h; stronger effect = lower value; DMSO median 0, no signal -100. GFP signal change (wild-type ribosome), % (test concentration not listed). AID 720706, 2013. 1.6% of 350,000 active;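 active means significant combined selectivity score with lowered wild-type GFP, culture density cut under 30%, mutant RFP and density less affected; inactive means any of these conditions unmet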
miR-122 sensor – miR-122 Renilla sensor signal increase in Huh7, primary screen, miR-122 inhibitor project, cell-based, single point, plate reader. Huh7 miR-122 Renilla luciferase sensor, 48 h; neutral wells = 0, positive control = 100. activation (reporter increase), % at 12.5 µM. 0.3% of 340,000 active. AID 602342, 2012;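 active means mean replicate activation score at least 90 and every replicate individually at or above 90; inconclusive means only one of the two criteria met; inactive means neither criterion met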;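 further: higher luciferase means less miR-122 activity so hits act as miR-122 inhibitors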
Cneo AK release – Cryptococcus neoformans cell lysis inducers, primary screen, AK release luminescence, single concentration | C. neoformans lysis, adenylate kinase release luminescence, 4 h; normalised: neutral wells 0, clomiphene wells 100 | lysis activity, % at 15 µM | 0.2% of 360,000 active | AID 651654, 2012;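 active means mean lysis activity across replicates of at least 80%, whatever share of replicates individually reach that level; inactive means mean lysis activity below 80%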
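Material: C. neoformans cells | Amount: Yeast cell density of 5 × 10^6 cells/mL | Medium: Fresh YPD growth medium | Dosing: Single dose | Times: Static 4 h at 37 °C with compound, 1 h detection | Detection: AK luminescence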
E-selectin induc – E-selectin induction in HUVECs, primary screen, imaging, HUVEC, immunofluorescence imaging, single point | P16581 | normalized: neutral wells 0, TNF-alpha wells 100 | activation, % at 7.58 µM | 0.37% of 260,000 active | AID 686992, 2013;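 active means mean E-selectin-positive cell signal at least 10% of the positive control, reached in at least 60% of replicates, without over 20% cell loss; inconclusive means no rule given, readout overlaps actives, possibly toxicity-flagged; inactive means the rest, including those meeting only one limit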
Target sequence (P16581 whole entry, looked up): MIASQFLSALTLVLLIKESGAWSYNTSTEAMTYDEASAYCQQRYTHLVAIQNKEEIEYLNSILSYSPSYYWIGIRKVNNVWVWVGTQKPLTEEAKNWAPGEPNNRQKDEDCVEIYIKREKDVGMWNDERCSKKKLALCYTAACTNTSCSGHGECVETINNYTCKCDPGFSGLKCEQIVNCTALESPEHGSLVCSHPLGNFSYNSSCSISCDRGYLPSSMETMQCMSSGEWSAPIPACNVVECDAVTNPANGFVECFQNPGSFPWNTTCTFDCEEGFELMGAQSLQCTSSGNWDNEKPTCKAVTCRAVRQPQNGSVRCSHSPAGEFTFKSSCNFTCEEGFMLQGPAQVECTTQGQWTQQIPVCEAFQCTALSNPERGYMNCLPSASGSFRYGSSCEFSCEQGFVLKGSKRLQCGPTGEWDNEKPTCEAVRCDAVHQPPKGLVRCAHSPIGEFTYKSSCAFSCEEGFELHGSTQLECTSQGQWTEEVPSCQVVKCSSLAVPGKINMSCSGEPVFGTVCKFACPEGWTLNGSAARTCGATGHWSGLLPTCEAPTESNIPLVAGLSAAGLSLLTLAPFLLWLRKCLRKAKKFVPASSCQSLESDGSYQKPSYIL
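Test system: HUVEC | Signal: Immunofluorescence imaging | Read-out: Percent E-selectin-positive cells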
Numbers without * were called inactive; ? = inconclusive; · = no result given; [ ] = another dose, or the depositor's remark. Only some compounds are listed: those with a hit (about 3.1% of all), similar ones and a draw of the others.

SMILES	DENV2 CPE rescue	Ecoli rRNA inh	miR-122 sensor	Cneo AK release	E-selectin induc
C[C@H]1CN([C@@H](C)CO)C(=O)c2cc(NS(=O)(=O)c3cccs3)ccc2O[C@H]1CN(C)S(C)(=O)=O	?	-2	-9[16.7 µM]	1	449*
CN(C)CCCN1c2ccccc2Sc2ccc3ccccc3c21	43*	-62	-4	·	0
CC(=O)N(C)C[C@H]1Oc2cc(C#Cc3ccccn3)ccc2S(=O)(=O)N([C@@H](C)CO)C[C@@H]1C	-5	3	-2[16.7 µM]	-1	0
CCOC(=O)c1ccc2c(c1)nc(SCC(=O)c1cc3ccccc3o1)n2CC	·	·	5	0	·
Clc1cccc(Cl)c1/C=N/Nc1c(Cl)cncc1Cl	-4	-16*	·	·	1
C[C@@H]1CN([C@H](C)CO)C(=O)c2cc(NC(=O)CCCN(C)C)ccc2O[C@@H](C)CCCCO[C@H]1CN(C)S(=O)(=O)c1cccs1	34*	3	·	·	0
CCCNC(=O)N1CC2(CCN(C(=O)c3cnccn3)CC2)c2c([nH]c3cc(OC)ccc23)[C@H]1CO	7	0	·	·	0
CCCCOc1ccc(C(=O)N/N=C/c2ccc(OCCN3CCCCC3)c(OC)c2)cc1	32*	-19	3	-2	·
CC(C)[C@@H]1CCc2cnnn2COC[C@H](Cc2ccccc2)NC1=O	·	9	·	·	·
COc1ccccc1CN1[C@@H]2c3cccc(=O)n3C[C@@H]2[C@@H](CO)[C@@H]1C(=O)NCCc1ccncc1	-1	-2	·	-2	0
O=C1NC(Cc2ccccc2)c2nc3ccc(Cl)cc3c(=O)n2-c2ccccc21 (stereo not drawn)	68*	-1	·	·	0
CC(C)(C)NC(=O)C(c1ccncc1)n1c(=O)c(-c2ccco2)nc2ccccc21 (stereo not drawn)	31*	5	·	·	0
Cc1noc(C)c1S(=O)(=O)Nc1cccc2c1O[C@@H](CN(C)S(=O)(=O)c1ccccc1)[C@@H](C)CN([C@H](C)CO)C2=O	11	1	2[16.7 µM]	5	0
COc1ccc(S(=O)(=O)N(C)C[C@H]2Oc3c(NC(=O)C4CCCCC4)cccc3C(=O)N([C@H](C)CO)C[C@H]2C)cc1	-5	-2	-5[16.7 µM]	-1	0
CCOc1ccc(NC(=O)CN2C(=O)COc3ccc(S(=O)(=O)N4CCCC4)cc32)cc1	1	-23*	·	-2	10
Cc1cc(OCc2ccccc2)ccc1/C(O)=C1/C(=O)C(=O)N(Cc2cccnc2)C1c1ccncc1 (stereo not drawn)	0	-29*	6	·	1
Cc1ccc(S(=O)(=O)Nc2ccc3c(c2)C(=O)N([C@@H](C)CO)C[C@H](C)[C@H](CN(C)C)OCCCC[C@H](C)O3)cc1	·	2	2[16.7 µM]	·	0
C[C@@H]1CCCCO[C@@H](CN(C)C(=O)Cc2ccccc2)[C@H](C)CN([C@H](C)CO)C(=O)c2cc(NC(=O)NC3CCCCC3)ccc2O1	15	0	-4[16.7 µM]	-14	0
CC(=O)N1[C@H](CO)[C@@H](c2ccccc2)C12CN(C(=O)c1ccccn1)C2	-5	1	·	·	0
CC1CCc2nc3ccc(S(=O)(=O)N4CCC(C(=O)NC5CCCC5)CC4)cc3c(C(=O)O)c2C1 (stereo not drawn)	?	18	-1	0	93*
O=C(NCc1ccc(Cl)cc1Cl)C1CC(=O)N(Cc2ccccc2)C1 (stereo not drawn)	12	-23*	-2	·	3
COc1ccc(CCNS(=O)(=O)c2ccc3c(c2)NC(=O)CS3)cc1OC	?	0	4	-3	114*
NC(=S)NN=C1CCC(C2CCCCC2)CC1 (stereo not drawn)	-8	-45*	·	13	0
COc1ccc(-c2nnc3sc(CN4C(=O)c5ccccc5C4=O)nn23)cc1	·	·	-1	2	·
CO[C@@H](CN(C)C(=O)c1cnccn1)[C@H](C)CN([C@H](C)CO)S(=O)(=O)c1ccc(F)cc1	2	3	·	2	0
SMILES	DENV2 CPE rescue	Ecoli rRNA inh	miR-122 sensor	Cneo AK release	E-selectin induc
COc1ccc(S(=O)(=O)Nc2ccc3c(c2)C(=O)N([C@@H](C)CO)C[C@@H](C)[C@H](CN(C)C(=O)Cc2ccccc2)OCCCC[C@@H](C)O3)cc1	3	0	-9[16.7 µM]	-2	0
CC(C)[C@@H]1COCc2cn(nn2)CC[C@@H](Cc2ccc(Cl)cc2)C(=O)N1	·	-1	·	·	·
S=C(NCCc1ccccc1)Nc1cccc2cnccc12	·	-27*	4	2	15
O=C(CCl)Nc1cn(-c2ccccc2)nc1-c1ccc(F)cc1	2	-24*	·	·	1
O=C(NCc1ccc2c(c1)OCO2)[C@@H]1[C@@H](CO)[C@@H]2Cn3c(cccc3=O)[C@H]1N2Cc1ccncc1	-2	2	-3[16.7 µM]	0	0
C[C@H](CO)N1C[C@H](C)[C@H](CN(C)Cc2ccc(C(F)(F)F)cc2)Oc2ccc(NC(=O)NC3CCCCC3)cc2CC1=O	10	3	5[16.7 µM]	0	1
O=C(Nc1ccccc1F)N1CC(=O)N2[C@H](CO)[C@@H](c3ccc(C#Cc4ccc(F)cc4)cc3)[C@H]2C1	4	-11	·	·	0
COc1cc2sc3ccc(C#Cc4ccccn4)cc3c(=O)c2cc1OC	23*	0	-4	0	0
COc1ccc(S(=O)(=O)N(C)C[C@@H]2Oc3c(NS(=O)(=O)c4ccc(F)cc4)cccc3C(=O)N([C@H](C)CO)C[C@@H]2C)cc1	?	-7	-1[16.7 µM]	0	62*
O=C1Cc2cc(S(=O)(=O)N3CCNCC3)ccc2N1	34*	6	·	·	-1
O=S(Cc1ccc(Cl)cc1)CC(O)(c1ccccc1)c1ccccc1 (stereo not drawn)	·	·	147*	0	·
COc1ccc2c3c(n(C)c2c1)[C@@H](CO)N(Cc1ccncc1)CC31CCN(C(=O)C2CC2)CC1	·	3	·	·	·
Cc1cc(C)nc(N/C(=N\S(=O)(=O)Cc2ccccc2)Nc2ccccc2Br)n1	·	·	180*	4	0
CC(=O)N1[C@H](CO)[C@H](c2ccc(C3=CCCC3)cc2)[C@@H]1CNC(=O)CN(C)C	15	2	7[16.7 µM]	0	0
Cc1cccc(C)c1NC(=S)NC(C)CCc1ccccc1 (stereo not drawn)	47*	-15	100*	6	·
CCN1[C@@H]2c3ccc(/C=C/c4ccccc4)c(=O)n3C[C@H]1[C@H](CO)[C@H]2C(=O)N1CCOCC1	-4	-2	1[16.7 µM]	2	0
Cc1cc(N(C)C(=O)c2ccc3c(c2)S(=O)(=O)c2cc(Cl)ccc2C3=O)c(C(F)(F)F)o1	49*	-4	-2	0	0

Screening data as filed in PubChem BioAssay.
